The results in this text go back to PubChem BioAssay AID504383 (The Scripps Research Institute Molecular Screening Center, 2011).

The whole screen tested about 2,500 compounds, of which about 1,200 (48%) were called active. So high a share suggests a set chosen from earlier hits. This is one part of the list. Values without a mark were called inactive.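 The calls were made as follows: active = mean activation above the low control average plus 3 SD, as set in the primary screen (cut at about 12% in these data); inactive = the rest.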

The target of the experiment is Troponin I, cardiac muscle (Homo sapiens) + Troponin T, cardiac muscle (Homo sapiens) + Troponin C, slow skeletal and cardiac muscles (Homo sapiens) (UniProt P19429+P45379+P63316). Kind of experiment: calcium sensitizers of cardiac thin filaments – biochemical, IANBD-TnC fluorescence, triplicate, confirmation (AID 504383).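 Also: 0% = DMSO at 0.472 mM calcium and 100% = DMSO at 2.9 mM calcium.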 As to conditions: IANBD-labeled cardiac RTF, Ca2+ sensitivity fluorescence; at 7.2 µM; stronger effect = higher value; scaled from EC20 to saturating calcium; tested at EC20 calcium, 0.472 mM. The essentials:
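Assay system: labelled regulated thin filament protein complex; schedule: 15 min compound incubation with filaments at 25 °C; benchmarks: low control EC20 calcium, high control EC100 calcium; reagent: Ca2+ 0.472 mM, EC20 level; doses: one dose, 7.2 µM nominal; evaluation: fluorescence gain scaled between EC20 and EC100 calcium controls; signal: filament fluorescence intensity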
Take `Cc1ccc(-c2nc(N)sc2CC(=O)OCC(=O)NCCC(C)C)cc1`: the activation is 10.3%.

Consider `C/C=C/c1ccc(OCCCNCC(C)O)c(OC)c1` (stereo not given), for which the activation was 663% (active).

On to `COc1ccc(Cl)cc1NC(=O)CN(C)C(=O)COc1ccccc1F`, for which the activation was 4.03%.

On to `COc1ccc2c(c1)cc(C(=O)N[C@@H](CCSC)C(=O)N1CCC[C@H]1C(=O)O)n2C`, for which the activation was 20.4% (active).

`O=C1c2ccccc2-c2c1cccc2C(=O)N1CCCCCC1`: the activation was 9.57%.

With `Cc1ccnc2nc(C(=O)OCC(=O)NCCc3ccccc3)nn12`, the activation was 28.6% (active).

With `CSCC(O)Cn1[nH]c(=O)c2cc(Cl)c(Cl)cc2c1=O` (stereo not given), the activation is 8.73%.

As for `CCN1C(=O)/C(=C/C=C2\N(CC)c3cc(S(=O)(=O)N(C)C)ccc3N2c2ccccc2)SC1=S`, the activation was 10.6%.

Regarding `CCC/C(C#Cc1ccc(N(C)C)cc1)=C1/c2ccccc2C(=O)N1c1ccccc1`, the activation is 94.7% (active).

Take `Cc1ccc(-c2noc(-c3c(C)noc3C)n2)cc1`: the activation is 9.16%.

As to `C[C@H]1CCC(=O)N([C@H](CSc2ccc(Br)cc2)Cc2ccccc2)CC1`, the activation is 6.56%.

As to `COc1ccc(Sc2ccc(-c3nc4cnccn4c3NC3CCCCC3)cc2OC)cc1`, the activation was 3.89%.

On to `COC(=O)C1=NN(C(=O)c2ccc(Br)cc2)C(O)(C(C)(C)C)C1` (stereo not given), for which the activation is 13.4% (active).

For the molecule `Cc1cc[n+](-c2[nH]c(=O)sc2/C=N/NC([S-])=Nc2ccccc2)cc1C`, the activation was 6.12%.

As for `COC(=O)C(=N/Nc1ccccc1C(=O)OC)/C(C)=N/O`, the activation was 35.7% (active).

Regarding `O=c1oc2c3c4c(cc2c(C(F)(F)F)c1CCN1CCOCC1)CCCN4CCC3`, the activation is 4.32%.

Take `O=[n+]1c2c(n([O-])c3cc(F)c(N4CCCC4)cc31)CCCC2`: the activation was 259% (active).

For `Cc1ccccc1NC(=S)Nc1ccc(Br)cc1`, the activation was 9.23%.

Turning to `CCO/C=C1\N=C(c2ccc(F)cc2)OC1=O`, the activation is 4.72%.

As to `Cc1[nH]nc2c1C(c1cc(Br)cs1)C(C#N)=C(N)O2` (stereo not given), the activation was 1.18%.

As to `CS(=O)(=O)N(CC(=O)NCCSCc1ccccc1)c1ccccc1`, the activation is 7.88%.

With `COc1ccc(S(=O)(=O)Nc2cc(C)on2)cc1`, the activation was 57.2% (active).

With `Cn1cc(/C=C/c2cc[n+](C)cc2)c2cc(Cl)ccc21`, the activation is 3.84%.

Turning to `CCN(CC)c1ccc2cc(S(=O)(=O)c3ccc(C)cc3)c(=O)oc2c1`, the activation is 32.5% (active).

As to `Clc1ccc(-n2cc(-c3ccc(Br)cc3)[n+]3c2CCCCC3)cc1`, the activation is 0.54%.

In the case of `CCN1C(=O)c2cccc3c(N)ccc(c23)C1=O`, the activation is 5.33%.

Take `O=C(N1CCOCC1)N1CCN(c2ccc(F)cc2)CC1`: the activation was 2.34%.

In the case of `Cc1ccsc1C1NC(=O)c2c(sc3c2CCN(C)C3)N1` (stereo not given), the activation is 63.1% (active).

Regarding `Cc1c(C(=O)NCc2ccco2)cccc1[N+](=O)[O-]`, the activation is 11.7% (active).

As to `COc1ccc(N=Cc2cc3c(cc2O)OC(N)=C(C#N)C3c2ccccc2)cc1` (stereo not given), the activation was 95.8% (active).

Turning to `Cc1cc2nc3c(=O)[nH]c(=S)[nH]c3nc2cc1NC(=O)C(F)(F)F`, the activation is 25.4% (active).

For `O=C(Nc1cc2c3c(c1)CC(=O)N3CCC2)C1CC1`, the activation is 10.7%.

Turning to `COc1ccc(-c2ccc(C3C(C#N)=C(N)Oc4n[nH]c(C)c43)o2)cc1` (stereo not given), the activation was 53.6% (active).

For `COc1cccc2cc(-c3nc(-c4cccs4)cs3)c(=O)oc12`, the activation is 3.53%.

Consider `COC(=O)c1sccc1NC(=O)CSCC(=O)O`, for which the activation was 0.67%.

For the molecule `CC(C)(C)C(=O)c1sc2nc(-c3cccs3)cc(C(F)(F)F)c2c1N`, the activation is 12.4% (active).

In the case of `Cn1nc(-c2ccccc2)c2nc3ccccc3nc21`, the activation was 8.34%.

Turning to `COc1cccc(/C=C(/C#N)c2nc3ccccc3[nH]2)c1OC(C)C(=O)O` (stereo not given), the activation is 5.66%.

For `CC(=O)NN1C(=O)/C(=C\c2ccc(O)cc2)SC1=S`, the activation is 12.5% (active).

Regarding `CC(C)(C)NC(=O)NC(=O)Cn1ccsc1=N`, the activation is 135% (active).

Regarding `CC/C(=N/Nc1cccc(C)c1)c1cnnc(SC)n1`, the activation was 12.7% (active).

As for `O=C(O)c1cccc2c1-c1c(cccc1[N+](=O)[O-])C2`, the activation was 1890% (active).

As for `CCN(CC)c1ccc(/C=C2/SC(=O)N(C(C)C)C2=O)o1`, the activation was 15.2% (active).

Regarding `CN(C)C(CNC(=O)c1cccc(S(=O)(=O)N(C)C)c1)c1ccccc1` (stereo not given), the activation is 14.9% (active).

Consider `COc1ccccc1N1C(=O)c2cccc3c(N(C)CCO)ccc(c23)C1=O`, for which the activation is 7.87%.

For the molecule `O=C1S/C(=C/c2ccc(N3CCOCC3)o2)C(=O)N1Cc1ccc(F)cc1`, the activation is 54.8% (active).

In the case of `CSc1ccc(Cl)c(C(=O)NNC(=O)c2csc(N3CCOCC3)n2)c1`, the activation was 9.67%.

As for `Nc1c(C(=O)Nc2ccccc2F)sc2nc(Cc3ccccc3)cc(C(F)(F)F)c12`, the activation is 7.05%.

On to `COc1cccc(OCCCn2cc(/C=C3/C(=N)N4C=C(C)SC4=NC3=O)c3ccccc32)c1`, for which the activation is 9.3%.

On to `S=C(Nc1ccc(N2CCOCC2)cc1)Nc1ccc2nc(-c3ccco3)c(-c3ccco3)nc2c1`, for which the activation was 43.1% (active).

With `CC(=O)OCC[N+](C)(C)C`, the activation was 54.7% (active).

For `C/C(N)=C(/C#N)C(=O)CSc1n[nH]c(-c2cccs2)n1`, the activation was 11.4%.

`COc1ccc(/C=N/NC(=O)c2cccnc2)cc1CN1CCOCC1`: the activation was 36.1% (active).

For `CC(=O)Nc1sc2c(c1-c1nc3ccccc3s1)CN(C(C)C)CC2`, the activation is 3.29%.

Consider `Cc1ccc(NC(=O)COC(=O)/C=C/c2c(C)nn(-c3ccc(F)cc3)c2Cl)cc1F`, for which the activation is 8%.

Take `CC1(C)CC(=O)C=C(Nc2ccccc2N)C1`: the activation is 31.4% (active).

Turning to `COC(=O)c1cc2c(cc1NC(=O)CSCCc1ccccn1)OCO2`, the activation was 7.4%.

Turning to `CCNC(=O)NNC(=O)C1CC(c2cccs2)=NO1` (stereo not given), the activation was 4.43%.

Consider `c1ccc(CCC2=NCCn3cccc32)cc1`, for which the activation was 15.8% (active).

As to `CN(Cc1ccccc1)C(=O)c1cccc(N2C(=O)NC3CC2(C)Oc2ccccc23)c1` (stereo not given), the activation is 54% (active).

On to `O=C(Nc1ccccc1)C1CC2CCCC(C1)C2=O` (stereo not given), for which the activation was 8.65%.

With `COC(=O)[C@@]1(Cc2ccc(OC)cc2)[C@@H]2C(=CC(=O)[C@H]2CC(=O)C(=O)N2CCCC2)CN1C(=O)c1ccccc1`, the activation is 36% (active).

Regarding `CC(C)(C)NC(=O)[C@@H]1CN(Cc2cccnc2)CCN1C[C@@H](O)C[C@@H](Cc1ccccc1)C(=O)N[C@H]1c2ccccc2C[C@H]1O`, the activation is 158% (active).

For the molecule `CC1(C)CC(=O)C(C=Nc2cc(C(=O)c3ccccc3)ccc2N)=C(O)C1`, the activation was 32% (active).

On to `COC(=O)C1=C(CSc2nc3c(cc2C#N)CN(C)CC3)OC(N)=C(C#N)C1c1ccc(F)cc1` (stereo not given), for which the activation is -0.37%.

In the case of `COc1cc(Cl)c(S(=O)(=O)NCc2ccccn2)cc1Cl`, the activation is 7.75%.

With `COc1ccc(-c2nnc(-c3cccnc3)o2)cc1`, the activation was 48.2% (active).

As for `COc1c(O)cccc1-c1nnn(CCC(=O)OCC(=O)c2ccccc2)n1`, the activation was 53.4% (active).

As for `C[C@@H]1C=C(C(=O)N2CCOCC2)O[C@H](OCc2ccc(CO)cc2)C1`, the activation is 6.41%.

On to `CC1CCN(c2oc(-c3ccccc3F)nc2C#N)CC1`, for which the activation was 10.8%.

On to `Cc1c(C2Nc3ccccc3NC3=C2C(=O)CC(C)(C)C3)cnn1C` (stereo not given), for which the activation was 4.72%.

Turning to `CC1=N/C(=C/c2ccc([N+](=O)[O-])cc2)C(=O)N1c1ccc(Cl)cc1Cl`, the activation was 6.42%.

With `Cc1ccc(NS(=O)(=O)c2ccc(C(=O)N3CCN(c4ncccn4)CC3)cc2)cc1`, the activation is 3.55%.

Regarding `N#C/C(=C(/O)COC(=O)COc1ccc(Cl)cc1)c1nc2ccccc2[nH]1`, the activation was 13.2% (active).

For `O=C(N/N=C/c1ccccc1OC(=O)c1ccc2c(c1)OCO2)c1cccc(F)c1`, the activation was 52.1% (active).

`Cc1ccc(N=C2NC(=O)/C(=C/c3cccnc3)S2)cc1C`: the activation was 3.85%.

In the case of `O=C(Nc1ccc(C(=O)N2CCOCC2)cc1)Nc1cccc(Cl)c1`, the activation was 47.5% (active).

On to `CCCCCCCCOc1ccc(C2OC34CCCCC3C(C#N)(C#N)C2(C#N)C(=N)O4)cc1` (stereo not given), for which the activation is 17.2% (active).

Take `CC1CCN(c2ccc(NC(=O)c3cccnc3)cc2)CC1`: the activation was 19.8% (active).

Take `COc1ccccc1N=Cc1c(C)c(C#N)c2[nH]c3ccccc3n2c1=O`: the activation is 1.91%.

As to `O=C1CCNc2ccc(-c3ccccc3)cc21`, the activation is 7.84%.

`Cc1ccc(CSc2nnc(SCC(=O)N/N=C/c3ccccc3OCC(=O)O)s2)cc1`: the activation was 15.5% (active).

On to `O=C1c2cccc3cccc(c23)C(=O)N1CC1CCN(S(=O)(=O)c2ccc(F)cc2)CC1`, for which the activation is 134% (active).

In the case of `O=C(CO/N=C/c1ccccc1OC(F)F)NCc1cccs1`, the activation was 70.3% (active).

In the case of `C/C(=N/NC(=O)c1ccncc1)c1cc2ccc(O)cc2oc1=O`, the activation is 4.52%.

In the case of `Cc1ccc(S(=O)(=O)N2CC(C(=O)O)=CC[C@H]2c2ccc(Cl)cc2)cc1`, the activation was 4.74%.

Take `COC(=O)C1(C)NC(c2ccc(C)cc2)C2C(=O)N(c3ccc(F)cc3)C(=O)C21` (stereo not given): the activation is 17% (active).

`C[C@H]1CN([C@@H](C)CO)C(=O)c2cccc(NC(=O)c3nc4ccccc4s3)c2O[C@H]1CN(C)C(=O)Nc1ccc(F)cc1`: the activation was 12.9% (active).

Turning to `CCN(CC)CCCC(C)n1c2nc(=O)[nH]c(=O)c-2nc2cc(Cl)ccc21` (stereo not given), the activation was 7.49%.

With `COc1cc(-c2c(-c3ccc4c(c3)OCO4)noc2C)ccc1F`, the activation is 37.8% (active).

For `CN(C)CCOc1ccccc1C(C)(C)C`, the activation was 4.26%.

As to `CC1=NN(C(=O)c2ccc(Cn3ccc([N+](=O)[O-])n3)cc2)C(O)(C(F)(F)F)C1` (stereo not given), the activation was 18.8% (active).

In the case of `COC(=O)c1sc(N2C(=O)C(O)=C(C(=O)c3ccc(C)o3)C2c2ccc(F)cc2)nc1C` (stereo not given), the activation is 35% (active).

Take `CCC(CO)[n+]1c(C)cc(/C=C2\Sc3ccccc3N2Cc2ccccc2)cc1C` (stereo not given): the activation is 3.94%.

In the case of `CC(C)CC[n+]1ccccc1/C=C/c1ccc(N(C)C)cc1`, the activation was 7%.
